Measured values published in ChEMBL document CHEMBL1153722, “Design, synthesis, and characterization of peptide-based rab geranylgeranyl transferase inhibitors” (J Med Chem, 2009).
Peptide text beside a SMILES is read from it. * marks the point of attachment. Hydrocinnamoyl = O=C(CCc1ccccc1)*; Undecanoyl = CCCCCCCCCCC(=O)*; Nicotinoyl = O=C(c1cccnc1)*; NHPh = c1ccc(N*)cc1; NHOH = ON*

species: Rattus norvegicus; test: Inhibition of rat recombinant Rab geranylgeranyltransferase at 100 uM in presence of canine Rab7 and rat REP1 NBD-FPP based continuous fluorimetric assay
Method in brief: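 Continuous fluorometric assay in 96/384-well format: 3 μM Rab7, 3 μM REP1, 9 μM NBD-FPP and 400 nM RabGGTase, with or without inhibitor. […] IC50 was calculated from three independent measurements.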

Row | inhibition [%] | Compound
1 | 90 | O=C(CCNC(=O)[C@H](Cc1c[nH]cn1)NC(=O)OCc1ccccc1)N[C@@H](Cc1ccc(O)cc1)C(=O)O
2 | 119 | CC[C@H](C)[C@H](NC(=O)[C@H](Cc1ccccc1)NC(=O)c1cccnc1)C(=O)N[C@@H](CCCNC(=N)N)C(=O)O (Nicotinoyl-Phe-Ile-Arg-OH)
3 | 80 | NC(=O)CC[C@H](NC(=O)[C@H](Cc1ccccc1)NC(=O)CNC(=O)CCc1ccccc1)C(=O)Nc1ccccc1 (Hydrocinnamoyl-Gly-Phe-Gln-NHPh)
4 | 44 | C[C@H](NC(=O)CCc1ccccc1)C(=O)N[C@@H](Cc1ccccc1)C(=O)N[C@@H](CCC(N)=O)C(=O)OCCCCO
5 | 84 | C=CCCCCCCCCCOC(=O)[C@H](CO)NC(=O)[C@H](Cc1ccccc1)NC(=O)[C@H](CO)NC(=O)CCc1ccccc1
6 | 84 | CC[C@H](C)[C@H](NC(=O)c1ccc(-c2ccccc2)cc1)C(=O)N[C@@H](C(=O)N[C@@H](CCC(N)=O)C(=O)NN)C(C)C
7 | 82 | CC(C)(C)Oc1ccc(C[C@H](NC(=O)c2coc(-c3ccccc3)n2)C(=O)NCC(=O)N[C@@H](Cc2ccccc2)C(=O)O)cc1
8 | 108 | C[C@H](NC(=O)[C@@H](NC(=O)c1ccc(-c2ccccc2)cc1)[C@@H](C)O)C(=O)N[C@@H](CCC(N)=O)C(=O)Nc1nccs1
9 | 60 | C[C@@H](O)[C@H](NC(=O)C(Br)C(Br)c1ccccc1)C(=O)N[C@@H](Cc1ccccc1)C(=O)N[C@@H](CCC(N)=O)C(=O)OCCCCO (some centres undefined)
10 | 99 | O=C(CNC(=O)[C@H](Cc1c[nH]cn1)NC(=O)c1coc(-c2ccccc2)n1)N[C@@H](Cc1ccc(O)cc1)C(=O)O
11 | 55 | CC(C)C[C@H](NC(=O)/C=C/c1ccccc1)C(=O)N[C@@H](Cc1ccc(Br)cc1)C(=O)N[C@@H](Cc1ccccc1)C(=O)OCc1ccccc1

Further lines, the compound ahead of its results:

Row | Compound | inhibition [%]
12 | O=C(CNC(=O)c1coc(-c2ccccc2)n1)N[C@@H](Cc1c[nH]cn1)C(=O)N[C@@H](Cc1c[nH]cn1)C(=O)O | 96
13 | CCCCCCCCCCC(=O)N[C@@H](Cc1ccc(O)cc1)C(=O)N[C@@H](Cc1c[nH]cn1)C(=O)N[C@@H](Cc1ccc(O)cc1)C(=O)NO (Undecanoyl-Tyr-His-Tyr-{NHOH}) | 88
14 | CCCCCCCCCCCOc1ccc(C(=O)N[C@@H](Cc2c[nH]cn2)C(=O)N[C@@H](Cc2c[nH]cn2)C(=O)N[C@@H](Cc2c[nH]cn2)C(=O)NCC(O)CO)cc1 (some centres undefined) | 37
15 | COc1ccc(C[C@@H](C(=O)N(C)[C@@H](Cc2ccccc2)C(=O)O)N(C)C(=O)[C@@H](Cc2ccc(O)cc2)NC(=O)OCc2ccccc2)cc1 | 25
16 | CCCCCCCCCCOc1ccc(C(=O)N[C@@H](Cc2c[nH]cn2)C(=O)N[C@@H](Cc2c[nH]cn2)C(=O)N[C@@H](CO)C(=O)OCCN)cc1 | 70
17 | CCCCCCCCCCC(=O)N[C@@H](Cc1c[nH]cn1)C(=O)N[C@@H](Cc1c[nH]cn1)C(=O)N[C@@H](Cc1ccc(O)cc1)C(=O)Nc1ccccn1 | 70
18 | O=C(/C=C/c1ccc(F)cc1)N[C@@H](CO)C(=O)NCC(=O)N[C@@H](CO)C(=O)NC1CCCCC1 | 81
19 | O=C(CCc1ccc(F)cc1)N[C@@H](Cc1ccc(O)cc1)C(=O)NCC(=O)N[C@@H](Cc1ccc(O)cc1)C(=O)Nc1ccc(F)cc1 | 80
20 | CCCCCCCCCCC(=O)N[C@@H](Cc1c[nH]cn1)C(=O)N[C@@H](Cc1c[nH]cn1)C(=O)N[C@@H](Cc1ccc(O)cc1)C(=O)O (Undecanoyl-His-His-Tyr-OH) | 51
21 | O=C(CNC(=O)c1csc(-c2ccccc2)n1)N[C@@H](Cc1ccccc1)C(=O)N[C@@H](Cc1cn(C(c2ccccc2)(c2ccccc2)c2ccccc2)cn1)C(=O)O | 71
22 | CCCCCCCCCCC(=O)N[C@@H](Cc1c[nH]cn1)C(=O)N[C@@H](Cc1c[nH]cn1)C(=O)N[C@@H](CO)C(=O)NCCCCN | 75
23 | O=C(CNC(=O)[C@H](Cc1ccc(O)cc1)NC(=O)c1ccc(F)cc1F)N[C@@H](Cc1ccc(O)cc1)C(=O)O | 90
24 | CCCCCCCCCCCCCCCC(=O)N[C@@H](Cc1ccc(O)cc1)C(=O)N[C@@H](Cc1ccc(O)cc1)C(=O)N[C@@H](Cc1ccc(O)cc1)C(=O)NCc1ccc(F)cc1F | 92
